ChEMBL document CHEMBL4007426, “Phosphinophosphonates and Their Tris-pivaloyloxymethyl Prodrugs Reveal a Negatively Cooperative Butyrophilin Activation Mechanism” (J Med Chem, 2017)
The source made the active and inactive calls. No cut-off for these calls is given here.

Key:
[1] = biological target: Butyrophilin subfamily 3 member A1 (Homo sapiens) (UniProt O00481); test: Potency index, ratio of HMBPP EC50 to compound EC50 for BTN3A1 in human Vgamma9Vdelta2 T cells
K562 = test: Antiproliferative activity against human K562 cells after 72 hrs by fluorescence spectroscopy; assay type: cell-based; conditions: K562, 72 h
How it was run: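 K562 cells at 1 × 10^4 cells/100 μL exposed to compounds for 72 h. Fluorescent viability reagent added for the final 2 h, then fluorescence read. Viability expressed as percent of untreated cells after subtracting a media-only blank.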

[2] = biological target: Butyrophilin subfamily 3 member A1 (Homo sapiens) (UniProt O00481); test: Activation of BTN3A1 in human Vgamma9Vdelta2 T cells assessed as induction of interleukin 2 stimulated cell proliferation by measuring increase in gammadelta T cell receptor positive cells at 0.1 uM treated for 72 hrs measured on day 11 post last treatment by flow cytometry
How it was run: (§1)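 Human peripheral blood mononuclear cells exposed to compound for 72 h together with interleukin 2, then grown for 11 days. CD3+/γδ TCR+ cells were scored by flow cytometry. […] Negative controls were cells with or without interleukin 2 and no compound. Bars show mean and SD, n=3, with ANOVA and Tukey post-hoc test.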

[3] = Toxicity in human Vgamma9/Vdelta2 T cells treated for 72 hrs measured on day 11 post last treatment by flow cytometry; assay type: cell-based, Vgamma9/Vdelta2 T cell
How it was run: (§2)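 Human peripheral blood mononuclear cells were treated with compound for 72 h, cultured to day 11, and Vγ9Vδ2 (CD3+/γδ TCR+) cells were assessed by flow cytometry over a dose-response range. Interleukin 2 and untreated controls were included. Runs were done at least three independent times using cells from at least 2 donors.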

[4] = biological target: Butyrophilin subfamily 3 member A1 (Homo sapiens) (UniProt O00481); test: Activation of BTN3A1 in human Vgamma9Vdelta2 T cells assessed as induction of interleukin 2 stimulated cell proliferation by measuring increase in CD3 positive cells at 0.1 uM treated for 72 hrs measured on day 11 post last treatment by flow cytometry; assay type: cell-based; how it was run: as §1
[5] = Toxicity in human Vgamma9/Vdelta2 T cells at >= 10 uM treated for 72 hrs measured on day 11 post last treatment by flow cytometry; assay type: cell-based; conditions: vgamma9/vdelta2 t cell; how it was run: as §2
[6] = biological target: Butyrophilin subfamily 3 member A1 (Homo sapiens) (UniProt O00481); test: Binding affinity to recombinant C-terminal His-tagged BTN3A1 intracellular domain (unknown origin) expressed in BL21(DE) at […] by isothermal titration calorimetry
How it was run: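 Full intracellular domain of BTN3A1 was purified as previously described. Protein was at 43 μM and titrant compound at 300–860 μM. Three independent titrations were run per compound.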

[7] = Selectivity index, ratio of IC50 for human Vgamma9Vdelta2 T cells to EC50 for BTN3A1 in human Vgamma9Vdelta2 T cells; assay type: functional
[8] = Safety index, ratio of HMBPP IC50 to compound IC50 for human K562 cells; assay type: ADME, cell-based; conditions: read-out: Ratio IC50
How it was run: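 Direct K562 toxicity: 1 × 10^4 cells/100 μL exposed to compounds for 72 h, with cell quantibluo reagent added for the final 2 h and a fluorescence read-out. Viable cells were expressed as % of untreated control after subtracting a media-only blank, giving an IC50. The fold value divides the reference IC50 by the test IC50.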

[9] = biological target: Butyrophilin subfamily 3 member A1 (Homo sapiens) (UniProt O00481); test: Inhibition of HMBPP binding to recombinant C-terminal His-tagged BTN3A1 intracellular domain (unknown origin) expressed in BL21(DE) assessed as change in entropy of HMBPP binding at 100-fold molar excess of compound by isothermal titration calorimetry (reference value: 19 kJ/mol); assay type: cell-based
[10] = biological target: Butyrophilin subfamily 3 member A1 (Homo sapiens) (UniProt O00481); test: Inhibition of HMBPP binding to recombinant C-terminal His-tagged BTN3A1 intracellular domain (unknown origin) expressed in BL21(DE) by isothermal titration calorimetry
[11] = biological target: Butyrophilin subfamily 3 member A1 (Homo sapiens) (UniProt O00481); test: Inhibition of HMBPP binding to recombinant C-terminal His-tagged BTN3A1 intracellular domain (unknown origin) expressed in BL21(DE) assessed as change in entropy of HMBPP binding at 10-fold higher dose of compound by isothermal titration calorimetry (reference value: 19 kJ/mol); assay type: cell-based
[12] = biological target: Butyrophilin subfamily 3 member A1 (Homo sapiens) (UniProt O00481); test: Binding affinity to recombinant C-terminal His-tagged BTN3A1 intracellular domain (unknown origin) expressed in BL21(DE) assessed as change in entropy at 688 uM by isothermal titration calorimetry
How it was run: (§3)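 Purified full BTN3A1 intracellular domain at 43 μM titrated with compound at 300–860 μM by isothermal titration calorimetry. Three independent titrations per compound.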

[13] = biological target: Butyrophilin subfamily 3 member A1 (Homo sapiens) (UniProt O00481); test: Binding affinity to recombinant C-terminal His-tagged BTN3A1 intracellular domain (unknown origin) expressed in BL21(DE) assessed as change in entropy at 480 uM by isothermal titration calorimetry; how it was run: as §3
[14] = biological target: Butyrophilin subfamily 3 member A1 (Homo sapiens) (UniProt O00481); test: Binding affinity to recombinant C-terminal His-tagged BTN3A1 intracellular domain (unknown origin) expressed in BL21(DE) assessed as change in entropy at 240 uM by isothermal titration calorimetry

Sequence of Butyrophilin subfamily 3 member A1 (Homo sapiens) (O00481 30-513 limits assumed): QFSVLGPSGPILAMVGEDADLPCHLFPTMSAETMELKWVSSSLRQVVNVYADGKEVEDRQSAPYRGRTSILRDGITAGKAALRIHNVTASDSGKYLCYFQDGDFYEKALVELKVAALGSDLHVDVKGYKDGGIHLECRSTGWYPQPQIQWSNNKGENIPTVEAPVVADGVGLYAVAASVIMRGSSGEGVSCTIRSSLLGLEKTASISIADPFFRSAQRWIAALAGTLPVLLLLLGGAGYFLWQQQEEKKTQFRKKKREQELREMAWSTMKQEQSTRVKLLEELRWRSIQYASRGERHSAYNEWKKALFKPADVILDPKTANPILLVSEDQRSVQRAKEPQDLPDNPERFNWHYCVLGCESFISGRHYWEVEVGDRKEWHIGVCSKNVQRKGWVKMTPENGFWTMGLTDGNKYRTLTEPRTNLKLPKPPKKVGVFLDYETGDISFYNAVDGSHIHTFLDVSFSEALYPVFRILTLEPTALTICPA

Row | Activity [2] | Activity [4] | Compound | IC50 (K562) | IC50 at 72 h [3] | also measured
1 | – | – | C/C(=C\CCP(=O)(O)O)CO | – | – | Ratio EC50 [1]: 0.00013
2 | Active | Active | C/C(=C\COP(=O)(O)OP(=O)(O)O)CO | > 100 µM | 0.5 µM | –
3 | Active | Active | C/C(=C\CCP(=O)(CP(=O)(OCOC(=O)C(C)(C)C)OCOC(=O)C(C)(C)C)OCOC(=O)C(C)(C)C)CO (configuration not stated) | – | 3.5 µM | Activity [5]: Toxic; Activity [6]: inactive; Ratio IC50/EC50 [7]: 85; selectivity ratio [8]: > 29
4 | – | – | CC(C)=CCCP(=O)(O)CP(=O)(O)O | > 100 µM | > 100 µM | TdeltaS [9]: 6.69 kcal/mol; inhibition [10]: Dose-dependent effect; TdeltaS [11]: -1.1 kcal/mol
5 | Active | Active | C/C(=C\CCP(=O)(OCOC(=O)C(C)(C)C)OCOC(=O)C(C)(C)C)CO | – | 0.6 µM | Ratio IC50/EC50 [7]: 110; Ratio EC50 [1]: 0.094
6 | – | – | COP(=O)(CC/C=C(\C)CO)CP(=O)(OC)OC (configuration not stated) | > 100 µM | > 100 µM | –
7 | – | – | CC(C)=CCCP(=O)(CP(=O)(OCOC(=O)C(C)(C)C)OCOC(=O)C(C)(C)C)OCOC(=O)C(C)(C)C (configuration not stated) | 9.7 µM | > 100 µM | selectivity ratio [8]: > 10
8 | – | – | C/C(=C\CCP(=O)(O)CP(=O)(O)O)CO | > 100 µM | > 100 µM | TdeltaS [12]: -12.1 kcal/mol; TdeltaS [13]: -13.2 kcal/mol; TdeltaS [14]: -12 kcal/mol
